The text below walks through data of ChEMBL document CHEMBL4422632, “Design of Novel Inhibitors of Human Thymidine Phosphorylase: Synthesis, Enzyme Inhibition, in Vitro Toxicity, and Impact on Human Glioblastoma Cancer” (J Med Chem, 2019).

One series addresses T1, Thymidine phosphorylase (Homo sapiens, UniProt P19971).
T1 sequence (P19971 whole entry): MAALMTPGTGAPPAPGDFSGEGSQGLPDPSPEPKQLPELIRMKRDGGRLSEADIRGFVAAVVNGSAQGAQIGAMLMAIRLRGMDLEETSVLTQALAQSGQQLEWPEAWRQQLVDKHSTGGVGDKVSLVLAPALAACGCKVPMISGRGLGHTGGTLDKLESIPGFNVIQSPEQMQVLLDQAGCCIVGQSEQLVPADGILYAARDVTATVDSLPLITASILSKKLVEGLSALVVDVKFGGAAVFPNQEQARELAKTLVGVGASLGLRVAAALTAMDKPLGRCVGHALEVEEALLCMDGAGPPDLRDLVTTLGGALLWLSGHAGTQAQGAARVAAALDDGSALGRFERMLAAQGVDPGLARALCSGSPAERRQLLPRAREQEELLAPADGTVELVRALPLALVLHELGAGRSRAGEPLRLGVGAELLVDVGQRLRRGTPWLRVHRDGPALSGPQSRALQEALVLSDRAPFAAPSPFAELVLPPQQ
Briefly: Inhibition of recombinant human thymidine phosphorylase expressed in Escherichia coli Rosetta (DE3) cells using thymidine as substrate after 1 min by UV/visible spectrophotometry.

The subject of series [1] is U-87 MG. The series is described as follows: In-vivo inhibition of cell proliferation in human U87MG cells xenografted in BALB/c nude mouse at 50 mg/kg, ip after 14 days by Ki-67b-staining based assay. The series is classed as functional, organism-based. The following applies: U-87MG ATCC. A digest of the protocol:
(§1)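 Male BALB/c nude mice implanted subcutaneously with 5 x 10⁵ U-87 MG cells in the right flank. Treated IP at 50 mg/kg/day for 14 days, with saline controls, starting once tumors reached about 50 mm³. Tumors fixed in formaldehyde and cut at 3 µm. Citrate pH 6 antigen retrieval.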
(In general: In xenograft studies the graft and the host belong to different species.)

For series [2], the system named is U-87 MG. Briefly: Anti-angiogenic activity in tumor of human U87MG cells xenografted in nude BALB/c mouse assessed as reduction in CD31 staining at 50 mg/kg, ip administered for 14 days by immunohistochemistry. The following applies: U-87MG ATCC. The class given is functional, organism-based. A digest of the protocol:
(§2)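 Male nude mice bearing subcutaneous right-flank xenografts of 5 x 10⁵ U-87 MG cells; dosing began at about 50 mm³ tumors, ip daily for 14 days. Tumors formalin-fixed, paraffin sections 3 µm; citrate pH 6 antigen retrieval at 95-98 °C; primary antibody overnight at 4 °C, HRP secondary, DAB. Positive area quantified by optical density at x200, 4 images per tumor; mean ± SEM, one-way ANOVA with Dunnett.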

Series [3] relates to U-87 MG. The series is described as follows: Antitumor activity against human U87MG cells xenografted in BALB/c nude mouse assessed as tumor growth inhibition 50 mg/kg/day, ip administered for 14 days. The class given is functional, organism-based. Conditions: U-87MG ATCC. A digest of the protocol: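 5 x 10⁵ U-87 MG cells implanted subcutaneously in right flank of male BALB/c nude mice; at about 50 mm³, randomized to saline or ip 50 mg/kg/day, with temozolomide 50 mg/kg/day in the combination arm, for 14 days. Relative tumor volume = volume on day / day 0; TGI on day 14 = [1 − RTV treated/RTV control] x 100. Two-way ANOVA with Bonferroni.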

Series [4] in a line: Toxicity in nude BALB/c mouse xenografted with human U87MG cells assessed as reduction in body weight at 50 mg/kg, […]. The series is classed as organism-based. On the set-up: scale not given: the % may be the effect or the level left. Conditions: in vivo, ip, 120 h.
Series [5] deals with U-87 MG. The series is described as follows: Anti-angiogenic activity in tumor of human U87MG cells xenografted in nude BALB/c mouse assessed as reduction in number of blood vessels at 50 mg/kg, ip administered for 14 days by hematoxylin and eosin-staining based light microscopy. The class given is functional, organism-based. The following applies: U-87MG ATCC. Summed up: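 U-87 MG flank xenografts (5 x 10⁵ cells) in male nude mice; ip treatment daily from about 50 mm³ for 14 days, with temozolomide at 50 mg/kg/day in the co-treatment arm. Vessel density counted on HE-stained 3 µm sections by hot-spot method, mean of four fields per tumor at x200, avoiding gross haemorrhage. One-way ANOVA/Dunnett.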

Series [6] concerns U-87 MG. Briefly: Anti-angiogenic activity in tumor of human U87MG cells xenografted in nude BALB/c mouse assessed as reduction in VEGF staining at 50 mg/kg, ip administered for 14 days by immunohistochemistry. The class given is functional, organism-based. The following applies: U-87MG ATCC. Summed up: as §2
The test system of series [7] is U-87 MG. The series is described as follows: Induction of apoptosis in human U87MG cells xenografted in BALB/c nude mouse assessed as caspase-3 levels at 50 mg/kg, ip after 14 days by immunohistochemistry. The class given is functional, organism-based. The following applies: U-87MG ATCC. Summed up:
as §1

Calls of active or inactive are those of the source. The rule behind the calls is not given here.

Turning to `O=c1[nH]c(CNCC(O)CO)c(Br)c(=O)[nH]1` (centres undefined), the IC50 (commonly the midpoint of a concentration-inhibition curve) on Thymidine phosphorylase was more than 100 µM.

For the molecule `Cn1nnc2c(C(N)=O)ncn2c1=O` [TEMOZOLOMIDE], the inhibition result in the series with U-87 MG [1] is “inactive”. Besides, the result with U-87 MG [2], in the series on U-87 MG [5], in the series on U-87 MG [6] and with U-87 MG [7] was inactive. The TGI entry in the series on U-87 MG [3] is “Active”. In addition, the Activity in series [4] was less than 20%.

Turning to `CCCN(CCC)Cc1[nH]c(=O)[nH]c(=O)c1I`, the IC50 on Thymidine phosphorylase is more than 100 µM.
